Results from different studies.
Compare with care: the assays were run in different laboratories.
OXSR1: Serine/threonine-protein kinase OSR1 (OXSR1, Homo sapiens, UniProt O95747)
MMP1: Interstitial collagenase (MMP1, Homo sapiens, UniProt P03956)
PPARA: Peroxisome proliferator-activated receptor alpha (PPARA, Homo sapiens, UniProt Q07869)

SMILES | target | test | system | conditions | measurement | value
CC1CCC(C(C)C)C(P(=O)(c2ccccc2)c2ccccc2)C1 (stereo not drawn) | Potassium voltage-gated channel subfamily A member 5 (KCNA5, Homo sapiens, UniProt P22460) | ion current, inhibitor, patch clamp |  | 1 µM | remaining activity | -94.5%
Nc1ncc(-c2nc(N3CCOCC3)nc(N3CCOCC3)n2)c(C(F)F)n1 | OXSR1 | binding, competition with immobilised ligand |  | 10 µM | remaining binding | 54%
O=C(Nc1cccnn1)N1CCN([C@@H]2CCOc3cc(C(F)(F)F)ccc32)CC1 | MMP1 | cell-free assay |  | 20 µM | inhibition | 8%
O=C(O)C(F)(F)C(F)(F)C(F)(F)C(F)(F)C(F)(F)C(F)(F)C(F)(F)F | PPARA | reporter gene, agonist, luciferase | COS-7 |  | Emax | 92%
Clc1cccc(-c2c[nH]c3ncnc(N4CCOCC4)c23)c1 | Serine/threonine-protein kinase 4 (STK4, Homo sapiens, UniProt Q13043) | thermal stability, DSF |  | 20 µM | ΔTm | > 8 °C
Cc1nn(C)cc1-c1nc2c(N3CCN(Cc4ccc(Cl)cc4)CC3)c(Cl)cnc2[nH]1 | Serine/threonine-protein kinase 36 (STK36, Homo sapiens, UniProt Q9NRP7) | binding, competition with immobilised ligand |  | 1 µM | remaining binding | 74%
O=S(=O)(O)C(F)(F)C(F)(F)C(F)(F)C(F)(F)C(F)(F)C(F)(F)C(F)(F)C(F)(F)F | PPARA | reporter gene, agonist, luciferase |  |  | Emax | 33%
COc1ncccc1-c1cnn2ccc(N3CCN(C(=O)OC(C)C)CC3)nc12 | Myosin-IIIa (MYO3A, Homo sapiens, UniProt Q8NEV4) | binding, competition with immobilised ligand |  | 1 µM | remaining binding | 95%
O=C(O)C(F)(F)C(F)(F)C(F)(F)C(F)(F)C(F)(F)C(F)(F)F | PPARA | reporter gene, agonist, luciferase | COS-7 |  | Emax | 113%
COc1ccc(S(=O)(=O)N(CC(=O)NO)CC(C)C)cc1 | MMP1 | enzyme activity, inhibitor |  | 0.1 µM | inhibition | 2%
CN1CCN(c2ccc(Nc3nccc(-c4cccc([N+](=O)[O-])c4)n3)cc2C(F)(F)F)CC1 | Calcium-dependent protein kinase 1 (CDPK1, Plasmodium falciparum, UniProt P62344) | binding |  | 10 µM | remaining binding | 4.2%
CCOC(=O)c1ccc(OC(=O)CCCCCNC(=N)N)cc1 | Ubiquitin carboxyl-terminal hydrolase 7 (USP7, Homo sapiens, UniProt Q93009) | enzyme activity, inhibitor |  | 10 µM | inhibition | 0%
COc1cc(Nc2ncc(F)c(Nc3ccc4c(n3)NC(=O)C(C)(C)O4)n2)cc(OC)c1OC | OXSR1 | binding, competition with immobilised ligand |  | 10 µM | inhibition | 71%
C#Cc1n[nH]c2c(-c3cn([C@@H](C)c4ccccn4)c(=O)[nH]c3=O)cc(F)cc12 | Eukaryotic elongation factor 2 kinase (EEF2K, Homo sapiens, UniProt O00418) | enzyme activity, inhibitor |  | 0.1 µM | inhibition | 4.2%
N=C(N)c1ccc2cc(OC(=O)c3ccc(N=C(N)N)cc3)ccc2c1 | MMP1 | enzyme activity, inhibitor |  | 10 µM | inhibition | 0%
